Data as given in ChEMBL document CHEMBL1130127, “Synthesis, photophysical properties, in vivo photosensitizing efficacy, and human serum albumin binding properties of some novel bacteriochlorins” (J Med Chem, 1997).
Activity calls are given as the source filed them. The calls are words filed in the database; no cut-off is given here.

Columns and labels:
Mus musculus [1] = test: The compound was tested in vivo for photosensitizing efficacy in DBA/2 Mice transplanted with SMT/F tumors and the activity is expressed as % response (21-25 days) 3 hours post injection at 1 mg/kg concentration; No response; format: functional, organism-based; parameters: dose 1 mg/kg
In short: (§1)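 Female DBA/2 HA-DD mice, 5-7 weeks old. A 1 mm SMT-F tumor piece from a donor was trocar-implanted subcutaneously in the axilla. At about 5 mm tumor diameter, sensitizer in 1% Tween 80/water was given iv; dose was based on extinction coefficient. At 3 or 24 h after injection, restrained mice had the tumor lit with 135 J/cm2 laser light at the in vivo long-wavelength maximum. Tumor response was followed to day 30; six mice/group.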

Mus musculus [2] = test: The compound was tested in vivo for photosensitizing efficacy in DBA/2 Mice transplanted with SMT/F tumors and the activity is expressed as % response (21-25 days) 3 hours post injection at 2.5 mg/kg concentration; format: functional; in short: as §1
Mus musculus [3] = test: The compound was tested in vivo for photosensitizing efficacy in DBA/2 Mice transplanted with SMT/F tumors and the activity is expressed as % response (1-5 days) 3 hours post injection at 2 1 mg/kg concentration; No response; format: functional, organism-based; parameters: dose 1 mg/kg; details: at 1 mg/kg; in short: as §1
Mus musculus [4] = test: The compound was tested in vivo for photosensitizing efficacy in DBA/2 Mice transplanted with SMT/F tumors and the activity is expressed as % response (1-5 days) 3 hours post injection at 2.5 mg/kg concentration; format: functional; in short: as §1
Mus musculus [5] = test: The compound was tested in vivo for photosensitizing efficacy in DBA/2 Mice transplanted with SMT/F tumors and the activity is expressed as % response (1-5 days) 3 hours post injection at 5.0 mg/kg concentration; format: functional; in short: as §1
Mus musculus [6] = test: The compound was tested in vivo for photosensitizing efficacy in DBA/2 Mice transplanted with SMT/F tumors and the activity is expressed as % response (11-15 days) 3 hours post injection at 1 mg/kg concentration; No response; format: functional, organism-based; parameters: dose 1 mg/kg; in short: as §1
Mus musculus [7] = test: The compound was tested in vivo for photosensitizing efficacy in DBA/2 Mice transplanted with SMT/F tumors and the activity is expressed as % response (11-15 days) 3 hours post injection at 2.5 mg/kg concentration; format: functional; in short: as §1
Mus musculus [8] = test: The compound was tested in vivo for photosensitizing efficacy in DBA/2 Mice transplanted with SMT/F tumors and the activity is expressed as % response (11-15 days) 3 hours post injection at 5.0 mg/kg concentration; format: functional; in short: as §1
Mus musculus [9] = test: The compound was tested in vivo for photosensitizing efficacy in DBA/2 Mice transplanted with SMT/F tumors and the activity is expressed as % response (16-20 days) 3 hours post injection at 1 mg/kg concentration; No response; format: functional, organism-based; parameters: dose 1 mg/kg; in short: as §1
Mus musculus [10] = test: The compound was tested in vivo for photosensitizing efficacy in DBA/2 Mice transplanted with SMT/F tumors and the activity is expressed as % response (16-20 days) 3 hours post injection at 2.5 mg/kg concentration; format: functional; in short: as §1
Mus musculus [11] = test: The compound was tested in vivo for photosensitizing efficacy in DBA/2 Mice transplanted with SMT/F tumors and the activity is expressed as % response (16-20 days) 3 hours post injection at 5.0 mg/kg concentration; format: functional; in short: as §1
Mus musculus [12] = test: The compound was tested in vivo for photosensitizing efficacy in DBA/2 Mice transplanted with SMT/F tumors and the activity is expressed as % response (21-25 days) 3 hours post injection at 5.0 mg/kg concentration; No response; format: functional, organism-based; parameters: dose 5 mg/kg; in short: as §1
Mus musculus [13] = test: The compound was tested in vivo for photosensitizing efficacy in DBA/2 Mice transplanted with SMT/F tumors and the activity is expressed as % response (26-30 days) 3 hours post injection at 1 mg/kg concentration; No response; format: functional, organism-based; parameters: dose 1 mg/kg; in short: as §1
Mus musculus [14] = test: The compound was tested in vivo for photosensitizing efficacy in DBA/2 Mice transplanted with SMT/F tumors and the activity is expressed as % response (26-30 days) 3 hours post injection at 2.5 mg/kg concentration; format: functional; in short: as §1
Mus musculus [15] = test: The compound was tested in vivo for photosensitizing efficacy in DBA/2 Mice transplanted with SMT/F tumors and the activity is expressed as % response (26-30 days) 3 hours post injection at 5.0 mg/kg concentration; No response; format: functional, organism-based; parameters: dose 5 mg/kg; in short: as §1
Mus musculus [16] = test: The compound was tested in vivo for photosensitizing efficacy in DBA/2 Mice transplanted with SMT/F tumors and the activity is expressed as % response (6-10 days) 3 hours post injection at 2.5 mg/kg concentration; format: functional; in short: as §1
Mus musculus [17] = test: The compound was tested in vivo for photosensitizing efficacy in DBA/2 Mice transplanted with SMT/F tumors and the activity is expressed as % response (6-10 days) 3 hours post injection at 5.0 mg/kg concentration; format: functional; in short: as §1
Albumin [18] = target: T1, Albumin (Homo sapiens, UniProt P02768); test: Binding affinity against Human serum albumin(Site I).
In short: (§2)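 Fluorometric titration: HSA and sensitizer fixed at 1 × 10^-6 mol/L. Site probe varied 4 × 10^-7 to 2 × 10^-6 mol/L: DNSA for site I, read at 472 nm; DP for site II, read at 476 nm; excitation 340 nm. Incubated 4 °C, pH 7.0, 4 h, dark. Bound probe taken from standard curves of free probe (water) and HSA-bound probe (2.5 × 10^-5 mol/L HSA).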

Albumin [19] = target: T1, Albumin; test: Binding affinity against Human serum albumin(Site II).; in short: as §2
Mus musculus [20] = test: The compound was tested in vivo for photosensitizing efficacy in DBA/2 Mice transplanted with SMT/F tumors and the activity is expressed as % response (6-10 days) 3 hours post injection at 1 mg/kg concentration; No response; format: functional, organism-based; parameters: dose 1 mg/kg; in short: as §1

T1 sequence (P02768 whole entry): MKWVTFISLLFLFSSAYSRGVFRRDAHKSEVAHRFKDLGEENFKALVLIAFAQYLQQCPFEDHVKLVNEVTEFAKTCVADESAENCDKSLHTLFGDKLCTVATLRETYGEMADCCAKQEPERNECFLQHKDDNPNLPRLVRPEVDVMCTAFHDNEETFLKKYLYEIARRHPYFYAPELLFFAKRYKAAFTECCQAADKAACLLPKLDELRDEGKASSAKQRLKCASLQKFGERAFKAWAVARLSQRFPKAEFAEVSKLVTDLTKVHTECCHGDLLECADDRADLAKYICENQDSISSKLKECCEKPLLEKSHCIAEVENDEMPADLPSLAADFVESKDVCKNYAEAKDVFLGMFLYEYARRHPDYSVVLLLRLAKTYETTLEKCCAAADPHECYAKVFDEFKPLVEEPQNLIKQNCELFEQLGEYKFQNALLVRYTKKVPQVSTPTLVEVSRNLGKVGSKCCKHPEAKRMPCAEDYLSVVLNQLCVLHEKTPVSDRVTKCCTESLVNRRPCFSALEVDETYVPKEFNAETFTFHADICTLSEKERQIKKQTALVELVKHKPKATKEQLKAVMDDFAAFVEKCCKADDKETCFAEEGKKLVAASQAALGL

Binding constant (Albumin [18]): 500000 l M-1
Binding constant (Albumin [19]): 500000 l M-1
SMILES: CCc1c(C)c2[nH]c1cc1[nH]c(cc3nc4c(c5nc(c2C=O)[C@@H](C)[C@@H]5CCC(=O)OC)CCC4=C3C)C(=O)C1(C)CC (stereo not given in full)
Response (Mus musculus [1]): inactive
Response (Mus musculus [2]): 60%
Response (Mus musculus [3]): inactive
Response (Mus musculus [4]): 100%
Response (Mus musculus [5]): 100%
Response (Mus musculus [6]): inactive
Response (Mus musculus [7]): 80%
Response (Mus musculus [8]): 60%
Response (Mus musculus [9]): inactive
Response (Mus musculus [10]): 60%
Response (Mus musculus [11]): 0%
Response (Mus musculus [12]): inactive
Response (Mus musculus [13]): inactive
Response (Mus musculus [14]): 20%
Response (Mus musculus [15]): inactive
Response (Mus musculus [16]): 100%
Response (Mus musculus [17]): 60%
Response (Mus musculus [20]): inactive
